Screens as filed in PubChem.
Rows were chosen to be rich in hits. Some 4.6% of all compounds tested hit in one or more screens of this group.
NF-kB expr up – raises NF-kB expression in human neuronal cells; AID 1239; NF-kB reporter expression; active compounds read high; fold change at 12.5 µM; actives 1.6% (n = 190,000); in the data active means fold change above about 3.3
Mdm2 ligase inh – inhibitors of human Mdm2 E3 ubiquitin ligase; signal enhancement, % at 5 µM; cell-based MDM2 ubiquitination luciferase reporter, 2 h; 0 = plate control, 100 = twice control, blank-subtracted; actives 0.11% (n = 210,000); AID 1230;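 active means signal enhancement of 30% or more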;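 further: luminescence tracks abundance of the self-degrading MDM2-luciferase fusion protein; higher signal means inhibition of MDM2 E3 ligase activity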
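System: stable MDM2–luciferase fusion reporter cells / Input: 2000 cells seeded into each well / Schedule: 4 h settle plus 2 h compound, 37 °C / Compound: single-point 5 µM / Buffer or medium: cells held in DMEM / Benchmarks: control and blank well means / Evaluation: percent signal gain over controls, blank-subtracted / Measured by: luciferase luminescence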
p97 ATPase inh – inhibitors of human p97 ATPase; P55072; recombinant p97 ATPase, Kinase-Glo ATP luminescence, 3 h; inhibition, % at 8 µM; actives 0.42% (n = 220,000); in the data active means inhibition above about 15%;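 further: 0% = DMSO vehicle and 100% = wells lacking enzyme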
Target sequence (P55072 whole entry, looked up): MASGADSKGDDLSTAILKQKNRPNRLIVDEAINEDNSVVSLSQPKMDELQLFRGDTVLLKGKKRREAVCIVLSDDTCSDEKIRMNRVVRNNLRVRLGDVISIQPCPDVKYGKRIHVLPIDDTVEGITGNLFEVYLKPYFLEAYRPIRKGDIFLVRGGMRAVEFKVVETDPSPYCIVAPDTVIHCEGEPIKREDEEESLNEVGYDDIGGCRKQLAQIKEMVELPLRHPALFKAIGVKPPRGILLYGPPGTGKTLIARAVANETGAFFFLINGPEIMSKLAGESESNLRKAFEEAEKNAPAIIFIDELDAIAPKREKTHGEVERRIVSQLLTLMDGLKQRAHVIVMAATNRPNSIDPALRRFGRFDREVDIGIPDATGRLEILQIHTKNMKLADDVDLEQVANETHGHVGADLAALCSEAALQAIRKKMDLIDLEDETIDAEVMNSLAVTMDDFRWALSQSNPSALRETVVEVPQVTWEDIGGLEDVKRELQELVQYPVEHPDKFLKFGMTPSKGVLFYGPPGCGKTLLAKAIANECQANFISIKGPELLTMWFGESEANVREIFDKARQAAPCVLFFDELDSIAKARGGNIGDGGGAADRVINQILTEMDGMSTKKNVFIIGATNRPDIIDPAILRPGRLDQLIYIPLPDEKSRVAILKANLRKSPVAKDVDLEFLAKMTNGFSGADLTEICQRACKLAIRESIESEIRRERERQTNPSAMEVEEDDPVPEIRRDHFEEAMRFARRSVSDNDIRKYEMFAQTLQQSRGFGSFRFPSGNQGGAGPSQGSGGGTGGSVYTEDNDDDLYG
Wee1 stabilizer – inhibitors of human Wee1 degradation; HeLa Luc-Wee1K328M stability, luciferase luminescence; 100% = proteasome inhibitor MG132 effect; reporter increase, % at 5 µM; actives 1.2% (n = 220,000); AID 1321;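 active means activation above the mean of all tested compounds plus 3 SD, set per screening run, cut at about 8.8% in these data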;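 further: cells exposed to compound for 20 h before luminescence read; 0% = DMSO alone and 100% = MG132 at 30 µM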
APP 5'UTR act – activates APP 5'UTR luciferase reporter; actives 1% (n = 190,000); SH-SY5Y APP 5'UTR luciferase reporter, luminescence; zero percent = DMSO vehicle wells; activation, % at 2 µM;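 active means activation above a set limit, based on mean plus 3 SD of controls, cut at about 140% in these data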
STAT1 act – increases IFN-gamma driven STAT1 reporter signal; actives 2.6% (n = 200,000); AID 932; NIH 3T3 STAT1-luciferase reporter, luminescence; 100% = IFN-gamma alone, no compound; activation (% of control), % at 5.5 µM;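 active means activation above the screen-wide mean activation plus 3 SD, cut at about 130% in these data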;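 further: raw ratio to IFN-gamma control signal so 100% means no change and 0% no light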
The depositor's hits bear a star; . = no result shown.

SMILES	NF-kB expr up	Mdm2 ligase inh	p97 ATPase inh	Wee1 stabilizer	APP 5'UTR act	STAT1 act
S=C(Nc1ccc(Cl)c(Cl)c1)NN1CCOCC1	1.05	-11.3	8.4	0.8	-10.3	103.9
CC(OC(=O)c1ccc2c(=O)n3c(nc2c1)CCCCC3)C(=O)Nc1ccc(F)cc1Cl (stereo not drawn)	1.21	-13.8	2.2	3.3	8.0	97.1
CC1=CC(C)(C)N(S(=O)(=O)c2ccc(C)cc2)c2cc(C)ccc21	4.37*	-2.8	-1.3	-1.7	-95.9	112.6
O=C1CCCC2=C1C(c1ccsc1)CC(=O)N2c1ccccc1F (stereo not drawn)	1.07	-11.6	6.3	-0.7	-31.3	110.3
COc1ccc(C(=O)Nc2cnc3ccccn3c2=O)cc1	2.41	-6.2	4.5	5.5	72.3	139.5*
O=C(CN1C(=O)NC(CCc2ccccc2)C1=O)NC1CC1 (stereo not drawn)	1.16	-36.3	-0.1	10.7*	-3.1	90.5
Cc1sc(NC(=O)c2ccccc2F)c(CN2CCCCC2)c1C	1.76	-11.9	-1.6	3.8	23.6	120.9
COc1ccc(CCNC(=O)Cn2nc([N+](=O)[O-])c(Br)c2C)cc1OC	1.16	-21.8	-7.7	3.4	31.3	97.2
CN(C)c1ccc(/C=N/NC(=O)c2sccc2-n2cccc2)cc1	1.23	-15.0	-1.1	1.0	10.2	129.6*
CC1Oc2ccccc2C=C1/C=N/NC(=O)c1ccccc1 (stereo not drawn)	1.75	.	4.5	2.8	43.6	133.1*
CC(=O)c1ccc(N2Cc3ccccc3C2=NC(=O)c2cccs2)cc1	3.01	-24.1	1.3	2.3	86.3	135.3*
CCOC(=O)CNC(=O)N1CCCC(C(=O)c2ccccc2SC)C1 (stereo not drawn)	0.99	-1.2	-5.2	0.5	-7.0	93.3
CCC(C)(C)NC(=O)C(c1ccc(F)cc1)N(Cc1cccs1)C(=O)c1cnccn1 (stereo not drawn)	0.93	4.6	2.1	1.0	9.7	100.8
O=C(Nc1cccc(NC(=O)c2cccnc2)c1)c1cccnc1	0.45	-9.1	-3.2	2.0	-12.9	94.4
Cc1nccn1CC(=O)N/N=C/c1cccs1	.	6.2	11.2	6.6	.	.
Cc1cccc(-c2noc(-c3ccc4c(c3)OCO4)n2)c1	.	.	4.5	3.2	186.2*	85.6
CC(C)NS(=O)(=O)c1ccc(CCC(=O)N2CCCCC2)cc1	1.2	-5.8	0.3	0.5	-7.2	94.9
CC1=NC(=O)C(N=Nc2cccc(C(=O)O)c2)N1c1ccccc1 (stereo not drawn)	9.47*	-9.0	3.1	-3.0	86.6	73.5
Cc1ccc(C(=O)N2c3ccccc3CC2C)o1 (stereo not drawn)	1.05	-3.8	-9.8	8.3	133.5	148.5*
CCOc1cccc2cc(-c3csc(NC(=O)CCC(=O)N4CCC(C)CC4)n3)c(=O)oc12	1.09	-15.6	0.3	-1.1	-5.2	98.4
COc1cccc(NC(=O)C(=O)NCc2ccncc2)c1	1.17	-23.7	2.3	5.3	26.1	128.6*
O=C(O)CSc1nc2sc3c(c2c(=O)n1-c1ccccc1)CCC3	.	-5.9	5.2	5.4	.	.
CN(C)C(=S)c1ccc(N(C)C)cc1	0.98	-7.5	7.1	-0.9	12.2	98.0
C[N+]1(CN2C(=O)C3C4C=CC(C4)C3C2=O)CCCCC1 (stereo not drawn)	.	-10.8	10.6	-1.2	.	.
Cc1ccc(NC(=O)/C(C#N)=C/c2ccsc2)c(C)c1	1.67	-3.2	6.3	3.5	-3.2	137.4*
SMILES	NF-kB expr up	Mdm2 ligase inh	p97 ATPase inh	Wee1 stabilizer	APP 5'UTR act	STAT1 act
CCc1ccc(-c2nc(CS(=O)CC(=O)O)c(C)o2)cc1 (stereo not drawn)	.	.	5.5	3.8	.	.
COc1ccc2cc(CCNC(=O)CC(C)(C)C)c(=O)[nH]c2c1	1.25	-0.8	-4.6	0.5	-20.5	100.6
CC(C)NC(=O)Cn1cc(C(=O)C2CC2)c2ccccc21	0.96	-8.4	4.9	1.4	-11.0	108.0
CN(C)C=NC(=O)c1cc(C(=O)c2ccc(C(C)(C)C)cc2)c[nH]1	1.31	7.6	-4.1	-0.1	171.1*	140.9*
CN(C)c1ccc(C2=NOC(CN3C(=O)c4ccccc4S3(=O)=O)C2)cc1 (stereo not drawn)	3.35*	-10.0	0.9	1.0	93.0	147.4*
O=C(Nc1ncc(Cc2cccc(Cl)c2Cl)s1)C1CCCO1 (stereo not drawn)	3.1	-4.0	-4.1	4.0	81.1	143.8*
O=C1C(Cl)=C(N2CCCCC2)C(=O)C(Cl)=C1c1cnc(N2CCCCC2)s1	0.73	72.5*	3.9	-0.3	-36.7	90.2
O=C(N/N=C/c1ccccc1)NC1CCCCC1	1.5	-8.0	-1.9	3.8	21.8	114.2
O=C(O)c1ccc2c(c1)C(=O)N(c1nccs1)C2=O	.	-13.9	-4.2	-3.2	.	.
COc1cc(OC)nc(NC(=O)NS(=O)(=O)c2ccc(F)cc2)n1	.	2.1	3.1	-2.2	-24.6	103.6
Cc1ccc(C)c(NC(=O)c2cc3ccccn3n2)c1	3.05	-14.5	-1.7	-0.9	124.6	134.5*
CCCc1[nH]n(-c2ccc([N+](=O)[O-])cc2)c(=O)c1C(C)=NCc1ccncc1	.	-5.0	-1.2	0.7	.	.
CN(CCNC(=O)CN1C(=O)CSc2ccc(S(=O)(=O)N3CCCC3)cc21)Cc1ccccc1	1.4	-7.0	-5.5	10.2*	-2.7	92.7
Cc1nc2cc(NC(=O)c3ccc(N4C(=O)CCC4=O)cc3)ccc2s1	1.17	-16.7	-4.3	0.3	-5.4	85.2
COc1ccc(-c2ccc(C(=S)N3CCN(C(C)=O)CC3)o2)cc1	1.17	-1.8	6.1	-0.1	2.5	119.1
Cc1nc2ccc(-c3nc4cc(N)ccc4o3)cc2[nH]1	1.66	-48.7	-1.9	-1.7	-21.5	116.4
O=C(/C=C/c1ccccc1)OCc1cncs1	2.05	-4.7	1.8	4.3	28.5	128.8*
O=C(O)CCC(=O)N1CCN(c2ccc(C(=O)c3ccc(F)cc3)cc2)CC1	1.18	-25.1	3.1	1.5	12.9	98.0
Cc1nc(N2CCOCC2)nc(Oc2ccccc2)c1[N+](=O)[O-]	.	-13.6	-6.0	9.2*	.	.
CCOc1ccc(C(=O)NC2=NCCS2)cc1	2.66	-8.4	3.0	4.9	92.2	138.9*
O=C(NNS(=O)(=O)c1ccccc1Cl)c1nn(-c2ccc(F)cc2)ccc1=O	.	-9.1	2.4	2.5	.	.
Cc1ccc(S(=O)(=O)Nc2ccccc2CNC2CCCCC2)cc1	0.98	-3.4	-1.1	0.2	2.9	101.7
Cc1ccc(NC(=O)c2cc(-c3ccco3)on2)cc1C	2.65	-52.5	-1.4	-0.4	8.3	131.5*
CCCCc1n[nH]c(=S)n1Cc1ccc(C)cc1	1.16	-0.7	3.7	3.0	12.5	97.8
CC1CN(C2=NC(=O)/C(=C/c3ccncc3)S2)CC(C)O1 (stereo not drawn)	.	-13.4	6.5	-0.8	.	.
C/C(=N\OC(=O)NC(C)C)c1sc(-c2ccccc2)nc1C	1.73	-5.4	-2.5	-0.9	82.3	116.9
